Experimental data taken from ChEMBL document CHEMBL1122302, “2-Benzazepines. 2. Thiazolo[5,4-d][2]benzazepines” (J Med Chem, 1983).
pIC50: −log10 of the molar value.

Columns and labels:
[1] = target: GABA-A receptor; anion channel; assay: In vitro displacement of [3H]diazepam from GABA-A benzodiazepine receptor; format: protein-complex assay
[2] = Prevention of metrazole induced convulsions in the antimetrazole test.; format: functional; conditions: Mus musculus
Summary of the method: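 Test compound given as a suspension in 5% acacia to three male CF-1 animals per dose level; metrazole 70 mg/kg iv 1 h later.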

## Cc1nc2c(s1)CN=C(c1ccccc1Cl)c1cc(Cl)ccc1-2
[1]
  pIC50: 8.39
[2]
  ED50: 50 mg/kg

## Cc1nc2c(s1)CN=C(c1ccccc1)c1cc(Cl)ccc1-2
[1]
  pIC50: 7.49
[2]
  ED50: 63 mg/kg

## Cc1nc2c(s1)CN=C(c1ccccc1F)c1cc(Cl)ccc1-2
[1]
  pIC50: 8.11
[2]
  ED50: 30 mg/kg

## Nc1nc2c(s1)CN=C(c1ccccc1Cl)c1cc(Cl)ccc1-2
[1]
  pIC50: 8.80
[2]
  ED50: 9.3 mg/kg

## Nc1nc2c(s1)CN=C(c1ccccc1F)c1cc(Cl)ccc1-2
[1]
  pIC50: 8.55
[2]
  ED50: 7.7 mg/kg

## CN1C(=O)CN=C(c2ccccc2)c2cc(Cl)ccc21 [DIAZEPAM]
[2]
  ED50: 1 mg/kg

## Nc1nc2c(s1)CN=C(c1ccccc1)c1cc(Cl)ccc1-2
[1]
  pIC50: 7.98
[2]
  ED50: 7.4 mg/kg
